Each structure is given as a SMILES string. The source made the active and inactive calls. The calls are words filed in the database; no cut-off is given here.

The test system of series [1] is Mus musculus. Kind of series: Radioprotective activity against 60Co gamma-irradiation-induced toxicity in C57/BL mouse assessed as survival rate at 5 mg/kg, ig administered 24 hrs prior to irradiation and measured over 30 days post irradiation (reference value: 50%). The series is classed as functional. The following applies: light or radiation study, po.
Series [2] deals with HUVEC. Put plainly: Cytotoxicity against HUVEC at 100 uM after 24 hrs by MTS assay. The series is classed as cell-based. Conditions: human. The gist of the method: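 HUVECs grown in RPMI-1640 with 10% FBS and penicillin/streptomycin, pH 7.2, 37 °C, 5% CO2, then trypsinized at 80% confluence. Compound exposure at 100 µM, with viability read by MTS tetrazolium assay.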
(Tetrazolium assays rely on reduction of a dye to a coloured formazan, in cell work by metabolically active cells.)

Series [3] deals with HUVEC. Kind of series: Radioprotective activity against 60Co gamma-irradiation-mediated cytotoxicity in HUVEC assessed as survival rate at 20 uM preincubated for 24 hrs followed by gamma-irradiation and measured after 4 days by MTS assay relative to control. It is filed as functional. Conditions: Homo sapiens, light or radiation study, read-out: Survival. In outline: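 HUVECs in RPMI-1640 with 10% FBS, seeded 4000 cells per mL. After 24 h, exposed to compound from a 100 mM DMSO stock (final 20 µM) for 24 h. Then ⁶⁰Co γ-irradiated at 8.0 Gy, 0.93 Gy min⁻¹, and cultured 4 days with medium changes. MTS added for 3 h at 37 °C and A492 read. Survival calculated relative to non-irradiated cells; mean of three independent experiments.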

The test system of series [4] is HUVEC. Kind of series: Radioprotective activity against 60Co gamma-irradiation-mediated cytotoxicity in HUVEC assessed as increase in survival rate at 40 uM preincubated for 24 hrs followed by gamma-irradiation and measured after 4 days by MTS assay relative to control. It is filed as functional, cell-based. The following applies: Homo sapiens. In outline: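 HUVECs seeded at 4000 cells/mL in RPMI-1640 with 10% FBS. After 24 h, compound added at 40 µM (diluted from 100 mM DMSO stock) for 24 h, then 8.0 Gy 60Co γ at 0.93 Gy/min. Cells grown 4 days with medium changed every 2 days, then MTS for 3 h at 37 °C and A492 read. Survival = blank-corrected OD relative to unirradiated cells; mean of three experiments.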

In series [5] the test system is Mus musculus. Kind of series: Radioprotective activity against 60Co gamma-irradiation-induced toxicity in C57/BL mouse assessed as survival rate at 300 mg/kg, sc administered 15 mins and 24 hrs prior to irradiation and measured over 30 days post irradiation (reference value: 50%). The series is classed as functional. The following applies: light or radiation study.

Series [6] has as its system HUVEC. Kind of series: Radioprotective activity against 60Co gamma-irradiation-induced DNA damage in HUVEC after 24 hrs by comet assay. The series is classed as functional, cell-based. Conditions: Homo sapiens. In outline:
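HUVECs (RPMI-1640, 10% FBS) incubated with compound 24 h, then given 6.0 Gy 60Co γ at 0.93 Gy/min. At 24 h post-irradiation, cells (1 × 10^5/mL) were embedded in comet agarose and lysed 30 min at 4 °C. Alkaline unwinding (300 mM NaOH, 1 mM EDTA, pH > 13) ran 30 min, then electrophoresis at 1.0 V/cm, 20 min. Vista green stain; tail length (µm) of 50 comets/slide; three repeats.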

Series [7] has as its system Mus musculus. Kind of series: Radioprotective activity against 60Co gamma-irradiation-induced toxicity in C57/BL mouse assessed as survival rate at 300 mg/kg, ip administered 15 mins and 24 hrs prior to irradiation and measured over 30 days post irradiation (reference value: 50%). It is filed as functional. The following applies: light or radiation study.
Series [8] relates to Mus musculus. Put plainly: Radioprotective activity against 60Co gamma-irradiation-induced body weight loss in C57/BL mouse assessed as increase in body weight at 300 mg/kg, ip administered 15 mins and 24 hrs prior to irradiation and measured over 10 to 30 days post irradiation. It is filed as functional, organism-based.

For the molecule `C#C[C@]1(O)[C@H](O)C[C@H]2[C@@H]3CCc4cc(OC5CCCC5)ccc4[C@H]3CC[C@@]21C` [NYLESTRIOL], the survival at 5 mg/kg in the series with Mus musculus [1] was 100%.

With `O=S(=O)(Cc1ccccc1Cl)c1ccc2cc(Br)ccc2c1`, in the series on HUVEC [2], the Activity entry was “Non-Toxic”. Moreover, the viability at 20 µM in the series with HUVEC [3] was 56.7%. Further, in the series on HUVEC [4], the result was Active.

For `[O-][S+](Cc1ccc(Br)cc1)c1ccc2ccccc2c1` (centres undefined), the Activity result in the series with HUVEC [2] is “Non-Toxic”. In addition, the viability at 20 µM with HUVEC [3] was determined as 59.3%. For the same molecule, the result in the series on HUVEC [4] was Active.

Turning to `O=C(O)c1ccc(/C=C/S(=O)(=O)Cc2ccc(Cl)cc2)cc1` [RECILISIB SODIUM], the survival at 300 mg/kg with Mus musculus [5] is 60%. Moreover, in the series on HUVEC [3], the viability at 20 µM came to 57.5%. In addition, the outcome in the series on HUVEC [4] was Active.

With `O=S(=O)(Cc1ccccc1F)c1ccc2cc(Br)ccc2c1`, the Activity entry in the series on HUVEC [2] is on record as “Non-Toxic”. Besides, the viability at 20 µM in the series with HUVEC [3] was 52.4%. The outcome in the series with HUVEC [4] was Active.

Regarding `[O-][S+](Cc1cccc(Cl)c1)c1ccc2cc(Br)ccc2c1` (centres undefined), the Activity entry in the series on HUVEC [2] is on record as “Non-Toxic”. Also, in the series on HUVEC [3], the viability at 20 µM worked out at 55.1%. The outcome in the series on HUVEC [4] was Active.

As to `[O-][S+](Cc1ccccc1F)c1ccc2cc(Br)ccc2c1` (centres undefined), in the series with HUVEC [2], the Activity result is listed as “Non-Toxic”. Moreover, the viability at 20 µM in the series on HUVEC [3] turned out to be 51.3%. Besides, the result with HUVEC [4] was Active.

For the molecule `O=S(=O)(Cc1ccc(Br)cc1)c1ccc2cc(Br)ccc2c1`, the Activity entry in the series on HUVEC [2] is “Non-Toxic”. Moreover, the viability at 20 µM in the series with HUVEC [3] amounted to 53.1%. Further, the outcome in the series on HUVEC [4] was Active.

As to `[O-][S+](Cc1ccc(Cl)cc1)c1ccc2ccccc2c1` (centres undefined), in the series on HUVEC [2], the Activity result is recorded as “Non-Toxic”. For the same molecule, in the series with HUVEC [3], the viability at 20 µM came out at 57.2%. In addition, in the series with HUVEC [4], the outcome was Active.

Regarding `[O-][S+](Cc1ccc(F)cc1)c1ccc2ccccc2c1` (centres undefined), the Activity entry with HUVEC [2] is listed as “Non-Toxic”. For the same molecule, the viability at 20 µM in the series on HUVEC [3] worked out at 52%. For the same molecule, the result in the series with HUVEC [4] was Active.

On to `[O-][S+](Cc1ccc(F)cc1)c1ccc2cc(Br)ccc2c1` (centres undefined), for which the result in the series on HUVEC [6], in the series with Mus musculus [8] and in the series with HUVEC [4] was Active. Further, the Activity result in the series on HUVEC [2] is “Non-Toxic”. For the same molecule, the survival at 300 mg/kg in the series with Mus musculus [7] amounted to 100%. Also, the viability at 20 µM in the series on HUVEC [3] came to 77.2%.

These data come from ChEMBL document CHEMBL4257481, “Synthesis and radioprotective effects of novel benzyl naphthyl sulfoxide (sulfone) derivatives transformed from Ex-RAD” (Medchemcomm, 2018).
